27 molecules from ChEMBL document CHEMBL1135750, “Phenoxyphenyl sulfone N-formylhydroxylamines (retrohydroxamates) as potent, selective, orally bioavailable matrix metalloproteinase inhibitors” (J Med Chem, 2002) can be followed below.

For orientation: IC50 means the midpoint of a concentration-inhibition curve. The term AUC denotes concentration integrated over time. For orientation: half-life means the time needed for the level to fall by half in the phase considered.

For one series, the system named is THP-1. The series is described as follows: Selective inhibition of the cellular TNF alpha release from LPS-stimulated THP-1 cells. The series is classed as functional, cell-based. The conditions noted are these: Homo sapiens.
Series [1] has as its target Matrix metalloproteinase-9 (Homo sapiens, UniProt P14780). The series is described as follows: In vitro selective inhibition against Matrix metalloprotease-9 (MMP-9) using fluorimetric assay.
The nature of series [2]: AUC in monkey. The series is classed as ADME. Also noted: concentration or dose not given beside the values. To be noted: simiiformes, plasma.
Series [3] concerns the target 72 kDa type IV collagenase (Homo sapiens, UniProt P08253). The experiment in a line: In vitro selective inhibition against matrix metalloprotease-2 (MMP-2) using fluorimetric assay.
In the next series the target is T1, Interstitial collagenase (Homo sapiens, UniProt P03956).
T1 sequence (P03956 whole entry): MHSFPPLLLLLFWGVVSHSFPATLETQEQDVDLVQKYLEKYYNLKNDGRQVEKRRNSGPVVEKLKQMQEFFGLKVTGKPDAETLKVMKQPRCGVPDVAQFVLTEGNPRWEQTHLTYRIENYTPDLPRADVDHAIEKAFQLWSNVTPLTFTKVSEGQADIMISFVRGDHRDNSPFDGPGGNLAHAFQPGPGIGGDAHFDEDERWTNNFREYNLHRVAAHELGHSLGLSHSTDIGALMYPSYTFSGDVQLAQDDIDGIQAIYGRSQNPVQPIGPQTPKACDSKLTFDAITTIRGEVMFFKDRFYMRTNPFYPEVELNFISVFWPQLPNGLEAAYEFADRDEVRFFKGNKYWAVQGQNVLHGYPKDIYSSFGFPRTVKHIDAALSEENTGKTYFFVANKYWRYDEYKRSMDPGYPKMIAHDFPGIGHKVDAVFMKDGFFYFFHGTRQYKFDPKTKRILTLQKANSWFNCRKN
The experiment in a line: In vitro selective inhibition against matrix metalloprotease-1 (MMP-1) using a fluorimetric assay.

Series [4] is described as follows: Half life measured as t1/2 in hours after iv administration in cynomolgus monkey. The series is classed as ADME, organism-based, Macaca fascicularis. The conditions noted are these: in vivo.
The nature of series [5]: Area under the curve (AUC) after 3 mg/kg peroral administration in cynomolgus monkey. Also noted: dose 3 mg/kg, route oral. To be noted: in vivo, po. The series is classed as ADME, organism-based, Macaca fascicularis. An outline of the steps:
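Single oral dose of 3 mpk in cynomolgus monkeys, two animals per compound. Oral exposure is reported as AUC in μM·h.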

The next series has as its target T2, Matrilysin (Homo sapiens, UniProt P09237).
T2 sequence (P09237 whole entry): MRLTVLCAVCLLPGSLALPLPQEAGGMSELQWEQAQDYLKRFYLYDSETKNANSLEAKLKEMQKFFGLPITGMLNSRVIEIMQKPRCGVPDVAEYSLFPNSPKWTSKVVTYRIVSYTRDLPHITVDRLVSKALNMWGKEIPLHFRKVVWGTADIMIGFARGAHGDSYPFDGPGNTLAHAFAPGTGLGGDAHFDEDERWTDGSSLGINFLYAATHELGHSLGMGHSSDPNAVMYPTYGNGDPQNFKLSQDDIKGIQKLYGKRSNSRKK
The experiment in a line: Inhibition of Matrix metalloprotease-7 (MMP-7) in fluorimetric assay.

In a further series the target is Neutrophil collagenase (Homo sapiens, UniProt P22894). The series is described as follows: Inhibition of Matrix metalloprotease-8 (MMP-8) in fluorimetric assay.
Sequence of Neutrophil collagenase (P22894 whole entry): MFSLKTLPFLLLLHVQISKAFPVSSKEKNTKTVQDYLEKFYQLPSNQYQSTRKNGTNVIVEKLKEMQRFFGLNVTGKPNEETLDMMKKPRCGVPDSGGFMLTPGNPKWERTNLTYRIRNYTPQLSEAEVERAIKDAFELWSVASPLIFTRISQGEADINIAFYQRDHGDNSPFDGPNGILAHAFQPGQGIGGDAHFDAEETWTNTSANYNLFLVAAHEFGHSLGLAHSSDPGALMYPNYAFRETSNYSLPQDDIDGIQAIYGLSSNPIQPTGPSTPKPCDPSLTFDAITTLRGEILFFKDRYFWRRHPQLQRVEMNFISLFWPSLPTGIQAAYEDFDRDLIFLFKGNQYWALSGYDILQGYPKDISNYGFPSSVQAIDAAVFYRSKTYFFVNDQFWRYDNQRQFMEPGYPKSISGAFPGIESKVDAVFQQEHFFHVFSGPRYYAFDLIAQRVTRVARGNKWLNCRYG
For another series, the target named is Stromelysin-1 (Homo sapiens, UniProt P08254). The experiment in a line: Inhibition of Matrix metalloprotease-3 (MMP-3) in fluorimetric assay.
Sequence of Stromelysin-1 (P08254 whole entry): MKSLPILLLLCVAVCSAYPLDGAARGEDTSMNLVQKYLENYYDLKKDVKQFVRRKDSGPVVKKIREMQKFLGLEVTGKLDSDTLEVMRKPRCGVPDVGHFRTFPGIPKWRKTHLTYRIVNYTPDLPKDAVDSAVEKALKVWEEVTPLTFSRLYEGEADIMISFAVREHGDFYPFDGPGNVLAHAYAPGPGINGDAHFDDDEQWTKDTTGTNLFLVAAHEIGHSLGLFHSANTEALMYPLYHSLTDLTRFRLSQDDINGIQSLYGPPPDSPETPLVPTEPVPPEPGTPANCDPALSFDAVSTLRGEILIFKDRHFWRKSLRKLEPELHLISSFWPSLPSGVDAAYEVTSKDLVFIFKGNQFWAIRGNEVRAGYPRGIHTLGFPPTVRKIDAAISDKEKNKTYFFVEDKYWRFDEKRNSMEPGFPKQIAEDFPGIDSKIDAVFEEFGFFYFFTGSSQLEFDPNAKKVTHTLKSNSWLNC
The next series has as its target Collagenase 3 (Homo sapiens, UniProt P45452).

Sequence of Matrix metalloproteinase-9 (P14780 whole entry): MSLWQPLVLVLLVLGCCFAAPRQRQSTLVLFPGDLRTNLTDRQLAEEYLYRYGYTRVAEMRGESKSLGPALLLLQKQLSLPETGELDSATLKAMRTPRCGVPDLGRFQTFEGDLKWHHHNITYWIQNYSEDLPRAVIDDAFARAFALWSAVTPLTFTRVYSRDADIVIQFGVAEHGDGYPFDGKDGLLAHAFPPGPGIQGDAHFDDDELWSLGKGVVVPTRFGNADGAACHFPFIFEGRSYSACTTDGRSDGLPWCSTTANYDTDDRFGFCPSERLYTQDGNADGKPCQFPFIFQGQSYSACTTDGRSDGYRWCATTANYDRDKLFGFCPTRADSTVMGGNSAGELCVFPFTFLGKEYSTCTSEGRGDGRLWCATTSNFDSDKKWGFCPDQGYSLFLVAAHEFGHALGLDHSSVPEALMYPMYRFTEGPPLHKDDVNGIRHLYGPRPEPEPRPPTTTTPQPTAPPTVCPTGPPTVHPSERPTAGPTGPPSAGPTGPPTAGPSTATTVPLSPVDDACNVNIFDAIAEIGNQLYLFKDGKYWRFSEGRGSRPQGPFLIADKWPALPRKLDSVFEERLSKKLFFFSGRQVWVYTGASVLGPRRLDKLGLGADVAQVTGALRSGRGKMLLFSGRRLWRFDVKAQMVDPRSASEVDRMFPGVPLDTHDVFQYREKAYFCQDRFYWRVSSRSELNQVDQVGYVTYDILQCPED
Sequence of 72 kDa type IV collagenase (P08253 whole entry): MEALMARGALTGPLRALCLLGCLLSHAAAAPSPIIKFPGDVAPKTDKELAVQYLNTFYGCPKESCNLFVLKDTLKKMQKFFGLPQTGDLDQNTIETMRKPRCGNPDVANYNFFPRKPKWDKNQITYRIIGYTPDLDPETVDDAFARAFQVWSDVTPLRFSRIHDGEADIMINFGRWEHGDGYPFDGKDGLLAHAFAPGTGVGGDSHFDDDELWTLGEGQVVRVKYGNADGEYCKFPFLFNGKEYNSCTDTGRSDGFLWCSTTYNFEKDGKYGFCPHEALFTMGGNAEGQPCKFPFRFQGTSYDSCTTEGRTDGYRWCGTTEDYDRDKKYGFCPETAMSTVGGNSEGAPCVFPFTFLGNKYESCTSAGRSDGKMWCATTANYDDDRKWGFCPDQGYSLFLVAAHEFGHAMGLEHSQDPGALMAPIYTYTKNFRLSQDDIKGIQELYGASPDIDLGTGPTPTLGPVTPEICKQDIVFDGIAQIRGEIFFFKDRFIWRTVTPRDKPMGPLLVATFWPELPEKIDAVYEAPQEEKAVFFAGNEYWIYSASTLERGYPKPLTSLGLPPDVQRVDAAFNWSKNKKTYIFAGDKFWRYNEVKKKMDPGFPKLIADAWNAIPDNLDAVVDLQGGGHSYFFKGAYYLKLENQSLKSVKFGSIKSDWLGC

In the series on THP-1, `CNC(=O)[C@@H](NC(=O)[C@H](CC(C)C)[C@H](O)C(=O)NO)C(C)(C)C` gave a 50% inhibitory concentration (IC50) of 2100 nM.
For the molecule `CS(=O)(=O)N1CCC[C@H]1[C@@H](CS(=O)(=O)c1ccc(Oc2ccc(OC(F)(F)F)cc2)cc1)N(O)C=O`, the values for the half-inhibitory concentration (IC50) (in [1]; in [3]; on Interstitial collagenase) were 2 nM, 1.9 nM and 8000 nM, respectively. The same molecule registered an exposure (AUC) in series [2] of 24 µM·h.
For `C[C@@H]1OC(C)(C)OC1[C@@H](CS(=O)(=O)c1ccc(Oc2ccc(OC(F)(F)F)cc2)cc1)N(O)C=O` (stereo partly drawn), the IC50 is 1.1 nM in [1], 1.9 nM in series [3] and greater than 50000 nM on Interstitial collagenase. Moreover, the half-life in [4] is 19.5 h. Besides, in series [2], the AUC is 21 µM·h.
In the case of `O=CN(O)C(CS(=O)(=O)c1ccc(Oc2ccc(OC(F)(F)F)cc2)cc1)C1CCC2(CC1)OCCO2` (stereo not drawn), the IC50 was 2 nM in series [1], 0.42 nM in series [3] and greater than 50000 nM on Interstitial collagenase. In addition, in [5], the AUC is 28 µM·h.
For `CC1(C)OCC(C[C@@H](CS(=O)(=O)c2ccc(Oc3ccc(OC(F)(F)F)cc3)cc2)N(O)C=O)O1` (stereo partly drawn), the IC50 in [1] is 5.5 nM; in series [3], 1.5 nM; on Interstitial collagenase, greater than 50000 nM. This molecule also showed an exposure (AUC) in series [2] of 2 µM·h.
With `O=CN(O)C(CCC(=O)N1CCOCC1)CS(=O)(=O)c1ccc(Oc2ccc(OC(F)(F)F)cc2)cc1` (stereo not drawn), the IC50 in [1] is 2 nM; in series [3], 2.6 nM; on Interstitial collagenase, greater than 50000 nM. Also, in [4], the half-life is 8.6 h.
As for `Cn1ccc(=O)n(CC(CS(=O)(=O)c2ccc(Oc3ccc(OC(F)(F)F)cc3)cc2)N(O)C=O)c1=O` (stereo not drawn), the results for the concentration for half-maximal inhibition (IC50) (in series [1]; in series [3]; at Interstitial collagenase) were 1.4 nM, 0.91 nM and 9900 nM, respectively. This molecule also displayed an exposure (AUC) in series [2] of 11 µM·h.
On to `O=CN(O)C(CO)CS(=O)(=O)c1ccc(Oc2ccc(OC(F)(F)F)cc2)cc1` (stereo not drawn), for which the half-maximal inhibitory concentration (IC50) in series [1] was 0.26 nM; in [3] it was 0.35 nM. Further, in series [4], the half-life is 1 h.
In the case of `CC1(C)NC(=O)N(CC(CS(=O)(=O)c2ccc(-c3ccc(C#N)cc3)cc2)N(O)C=O)C1=O` (stereo not drawn), the IC50 in series [1] is 4.1 nM; in series [3] it was 0.34 nM; at Interstitial collagenase, 36 nM. The half-life in [4] is 1.1 h.
On to `CN(C)S(=O)(=O)CC(CS(=O)(=O)c1ccc(Oc2ccc(OC(F)(F)F)cc2)cc1)N(O)C=O` (stereo not drawn), for which the IC50 in series [1] worked out at 7.2 nM; in [3], 0.098 nM; at Interstitial collagenase, 6600 nM. This molecule came in with an AUC in series [2] of 4 µM·h.
On the same counts, the results for `CC1(C)NC(=O)N(CC(CS(=O)(=O)c2ccc(Oc3ccc(C#N)cc3)cc2)N(O)C=O)C1=O` (stereo not drawn) are 3.9 nM, 0.93 nM, 990 nM and 1 µM·h.
On the same counts, the results for `O=CN(O)C(CS(=O)(=O)c1ccc(Oc2ccc(OC(F)(F)F)cc2)cc1)C1CCCO1` (stereo not drawn) are 0.32 nM, 0.61 nM, greater than 50000 nM and 26 µM·h.
For `CN1C(=O)N(CC(CS(=O)(=O)c2ccc(Oc3ccc(Cl)cc3)cc2)N(O)C=O)C(=O)C1(C)C` (stereo not drawn), the IC50 in series [1] came out at 1.4 nM; in series [3], 0.72 nM; against Interstitial collagenase, 280 nM. In series [4], this molecule gave a half-life of 11.7 h. In addition, the exposure (AUC) in [2] is 13 µM·h.
As for `CC1(C)NC(=O)N(CC(CS(=O)(=O)c2ccc(-c3ccc(C(F)(F)F)cc3)cc2)N(O)C=O)C1=O` (stereo not drawn), the values for the IC50 in [1] and in series [3] were 10 nM and 0.45 nM, respectively. The same molecule had a half-life in series [4] of 3.4 h. In series [2], this molecule showed an exposure (AUC) of 4 µM·h.
For the molecule `O=CN(O)C(CS(=O)(=O)c1ccc(Oc2ccc(OC(F)(F)F)cc2)cc1)[C@H](O)CO` (stereo partly drawn), the half-maximal inhibitory concentration (IC50) was 0.092 nM in series [1], 0.36 nM in series [3] and greater than 50000 nM against Interstitial collagenase. Also, the AUC in [2] stood at 3 µM·h.
For `O=CN(O)C(CCN1CCOCC1)CS(=O)(=O)c1ccc(Oc2ccc(OC(F)(F)F)cc2)cc1` (stereo not drawn), the IC50 in series [1] was 1.7 nM; in series [3] it was 0.57 nM; against Interstitial collagenase it was greater than 50000 nM. The half-life in series [4] was 1.4 h. The molecule further had an AUC in [2] of 10 µM·h.
On the same counts, the results for `CC1(C)NC(=O)N(CC(CS(=O)(=O)c2ccc(Oc3ccc(Cl)cc3)cc2)N(O)C=O)C1=O` (stereo not drawn) are 0.96 nM, 0.32 nM, 90 nM, 5.6 h and 17 µM·h.
As to `CCC1(CC)OCC([C@@H](CS(=O)(=O)c2ccc(Oc3ccc(OC(F)(F)F)cc3)cc2)N(O)C=O)O1` (stereo partly drawn), the figures for the 50% inhibitory concentration (IC50) (in series [1]; in series [3]; against Interstitial collagenase) were 1.1 nM, 20 nM and 8300 nM, respectively. Moreover, the AUC in [2] turned out to be 5 µM·h.
With `CC1(C)NC(=O)N(CC(CS(=O)(=O)c2ccc(-c3cccc(CC#N)c3)cc2)N(O)C=O)C1=O` (stereo not drawn), the IC50 was determined as 0.91 nM in series [1], 0.35 nM in series [3] and 78 nM on Interstitial collagenase. The same molecule gave a half-life in series [4] of 0.5 h.
On to `CN(C)CC(CS(=O)(=O)c1ccc(Oc2ccc(OC(F)(F)F)cc2)cc1)N(O)C=O` (stereo not drawn), for which the values for the IC50 (in [1]; in series [3]; at Interstitial collagenase) were 0.9 nM, 1.3 nM and 5200 nM, respectively. For the same molecule, in [4], the half-life is 2.2 h. Besides, the area under the curve (AUC) in [2] was 3 µM·h.
Regarding `CC1(C)NC(=O)N(CC(CS(=O)(=O)c2ccc(-c3ccc(OC(F)(F)F)cc3)cc2)N(O)C=O)C1=O` (stereo not drawn), the IC50 is 0.34 nM in series [1], 0.86 nM in series [3] and 82 nM at Interstitial collagenase. Also, the AUC in [2] turned out to be 5 µM·h.
Take `O=CN(O)C(CS(=O)(=O)c1ccc(Oc2ccc(OC(F)(F)F)cc2)cc1)C(CO)CO` (stereo not drawn): the values for the IC50 (in [1]; in series [3]; against Interstitial collagenase) were 0.49 nM, 2.8 nM and greater than 50000 nM, respectively. In [4], the half-life is 1.9 h. Besides, the AUC in [2] was found to be 8 µM·h.
In the case of `CN1C(=O)N(CC(CS(=O)(=O)c2ccc(Oc3ccc(OC(F)(F)F)cc3)cc2)N(O)C=O)C(=O)C1(C)C` (stereo not drawn), the half-life in series [4] was 0.7 h. This molecule displayed an exposure (AUC) in [2] of 1 µM·h. Besides, the IC50 is 1.8 nM in series [3] and greater than 50000 nM against Interstitial collagenase.
Consider `CS(=O)(=O)N1CCN(CCC(CS(=O)(=O)c2ccc(Oc3ccc(OC(F)(F)F)cc3)cc2)N(O)C=O)CC1` (stereo not drawn), for which the results for the 50% inhibitory concentration (IC50) (in series [1]; in series [3]; on Interstitial collagenase) were 0.79 nM, 0.33 nM and greater than 50000 nM, respectively. In [2], the AUC was found to be 41 µM·h.
On the same counts, the results for `O=CN(O)C(CCc1ccc(C(=O)O)cc1)CS(=O)(=O)c1ccc(Oc2ccc(OC(F)(F)F)cc2)cc1` (stereo not drawn) are 0.53 nM, 0.53 nM, greater than 50000 nM and 16 µM·h.
With `CC1(C)OC[C@H]([C@@H](CS(=O)(=O)c2ccc(Oc3ccc(OC(F)(F)F)cc3)cc2)N(O)C=O)O1` (stereo in doubt), the IC50 at Matrilysin is 11000 nM; in [1] it was 0.5 nM; against Neutrophil collagenase, 5 nM; in series [3], 0.78 nM; against Stromelysin-1, 12 nM; with THP-1, greater than 50000 nM. Besides, the IC50 on Collagenase 3 stood at 3.3 nM; against Interstitial collagenase, 8900 nM.
Consider `CC1(C)SCCN(S(=O)(=O)c2ccc(Oc3ccncc3)cc2)[C@H]1C(=O)NO` [PRINOMASTAT], for which the values for the IC50 at Matrilysin, against Neutrophil collagenase and in the series on THP-1 were 72 nM, 0.54 nM and 8600 nM, respectively.
